# Experimental data: the array DNA melting data of Ke et al. (doi:10.1101/2024.01.08.574731)
# Columns and labels:
# [1] = folding enthalpy; higher = less favourable; fluorescence melt of hairpins on a sequencing array, two-state fit; settings: sodium 0.088 M
# Method in brief: (§1)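 Cy3 fluorescence of library hairpins on a sequenced MiSeq flow cell, with annealed Cy3 and quencher oligos, was imaged in 50 mM Na-HEPES pH 8.0, 25 mM NaCl in 2.5 °C steps up to 60 °C. Signals were normalised to pre-quench Cy3 and to control variants. Melting temperature and folding enthalpy came from bootstrapped two-state fits, inverse-variance combined over four replicates. Fitted temperatures were raised by 9.35 °C to match UV melts.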
# [2] = melting temperature; fluorescence melt of hairpins on a sequencing array, two-state fit, raised by 9.35 °C to match UV melts; settings: sodium 0.088 M
# Method in brief: as §1
Sequence,folding enthalpy [1] [kcal/mol],Tm [2] [°C]
GTTGGGGGAAACCCCAAC (((((((....))))))),-45.9,65.6
GATCATGGAAACATGATC (((((((....))))))),-35.3,56.2
GCTTCCGAAAGGAATAGC ((((((....)))..))),-17.8,44
GGTCACGGAAACGTGGCC ((.((((....)))).)),-37.2,64.9
GAGCACGGAAACACGCTC ((((..(....)..)))),-28.3,37
GATCGTTTTAACGATC ((((((....)))))),-42.2,60.8
CGTAGCGGAAACGCGACG (((.(((....))).))),-31,59.1
GAGTACGAAAGTATTCTC ((((((....)))..))),-27.4,42.6
GTGTGGGGAAACCTACGC (.((.((....)).)).),-24.1,39.2
GCGCTGCGAAAGCGACGC (((..((....))..))),-26.8,63.7
GAGTGCGAAAGCACGCTC ((((((....)))..))),-10.9,66.7
GACGGCGAAAGCCAGTC ((((((....))).))),-22.7,60.2
GCTGCTCGAAAGAGAAGC (((.(((....))).))),-37.6,55.5
GTGCGGGCGAAAGCCCAC (((..(((....)))))),-10.3,62.1
GCGTTCGAAAGAACTCGC ((((((....)))..))),-17,44.7
GGCATCGAAAGATCGCC ((((((....))).))),-24.4,50.4
GATCCATTTGTGGATC ((((((....)))))),-44.5,54.7
GGTGTTGAAAAACACC ((((((....)))))),-37,57.9
GCAGTTGGAAACGATTGC (((.(.(....).).))),-20.5,36.1
GCCGAGCGAAAGCCCAGC ((.(.((....)).).)),-12.4,35.8
GAGAAGGGAAACTTTCTC (((((.(....).))))),-22.7,31.8
GATCACGTTTGTGATC ((((((....)))))),-40.4,58.5
GATCTAACTATAGATC ((((((....)))))),-29.3,37.5

Sequence,folding enthalpy [1] [kcal/mol],Tm [2] [°C]
GATCAGACAGCTGATC ((((((....)))))),-32,45.3
GGAATGACGAAAGTCTCC (((..(((....)))))),-13.3,28.8
GATCAGAAACTGATC ((((((...)))))),-36.4,47.5
GATCTCATAGAGATC ((((((...)))))),-38.3,55.2
CGGGGCCGGAAACGGCCG (((..(((....)))))),-4.87,53.8
GATCCTATAAAGGATC ((((((....)))))),-38.6,51.8
GCTAGGCGAAAGCTTTGC ((.(.((....)).).)),-17.6,42.3
GGTGTAGGAAACTACACC (((((((....))))))),-44.8,60.4
GCGTAGACGAAAGTCCGC (((..(((....)))))),-34.9,53.7
GGCCTCGAAAGAGTGCC ((((((....))).))),-37.7,58.2
GCCCTGCGAAAGCAAGGC (((.(((....))).))),-33.9,55.7
GATCTGAGTGCAGATC ((((((....)))))),-31.1,49.2
GTTTGGGAAACCAAAC ((((((....)))))),-39.5,53.2
GAACGAGGAAACCCGTTC (((((.(....).))))),-33.5,45.9
GATCGATTCGTCGATC ((((((....)))))),-41.5,55.1
ATCATGAAAATGAT (((((....))))),-13.8,38.5
GATCCTGACAGGATC ((((((...)))))),-38.9,55.7
GCAATCGAAAGATAATGC ((((((....)))..))),-16.3,27.8
GACATACGAAAGTAAGTC (((.(((....))).))),-29.7,42.7
GATCTGTGATCAGATC ((((((....)))))),-34,49.2
GAATACGAAAGTAGATTC ((((((....)))..))),-20.3,29.1
GATCATTTACATGATC ((((((....)))))),-35.2,46.3
GTCTGGGGAAACTCAGAC (((((.(....).))))),-43.7,49.1

Sequence,folding enthalpy [1] [kcal/mol],Tm [2] [°C]
GGACTTGGAAACAAGTTC (.(((((....))))).),-29.8,47.5
GATGTGACGAAAGTCATC (((..(((....)))))),-12,34.2
GCTACACGAAAGTGAGC (((.(((....)))))),-19.2,49.4
GGACGGCGAAAGCCATCC (((.(((....))).))),-23.7,50
GATCAACGCATTGATC ((((((....)))))),-34.6,46.2
GGATCCGGAAACGGGTCC (((.(((....))).))),-43.7,59.4
GCCATGCGAAAGCAGTGC ((..(((....)))..)),-15.2,39.7
GGTCTACGAAAGTAACC (((.(((....)))))),-24,34.3
GAACGCGAAAGCGTGTTC ((((((....)))..))),-10.5,46.6
GATTAAGCGAAAGCTATC (((..(((....)))))),-9.58,29.5
GGGGTGGCGAAAGCCCCC (((..(((....)))))),-14.2,62.9
GTGTTGCGAAAGCACCAC (((.(((....))).))),-30.7,51.2
GACGATACGAAAGTAGTC (((..(((....)))))),-17,36.1
GCTACGCGAAAGCTTGGC ((.(.((....)).).)),-17.4,41.1
GGAAAGGGAAACTTTTCC (((((.(....).))))),-18.8,38.4
GATCGCACCGCGATC ((((((...)))))),-34,69
GCCATCGAAAGATCGGC ((((((....))).))),-24.7,48.2
GCCCCCGAAAGGGCCGGC ((((((....)))..))),-16.4,54.3
GTGCATCGAAAGATTCAC (((.(((....))).))),-30.1,43.4
GCCCGGCGAAAGCCTTGC ((..(((....)))..)),-8.46,35.7
CAGGGGAAACCCTG (((((....))))),-23.2,52.5
GAGCAAGGAAACTTGCCC (.(((((....))))).),-11,41
GTGAACGGAAACATTCAC (((((.(....).))))),-31.7,35.4

Sequence,folding enthalpy [1] [kcal/mol],Tm [2] [°C]
GCTCGCGGAAACACGAGC (((((.(....).))))),-44.6,55.2
GAATACCGAAAGGTCTTC (((.(((....))).))),-24.1,36.7
GACAACGGAAACGCTGTC ((((.((....)).)))),-34.7,45.6
GTGCGCGAAAGCGGACAC ((((((....)))..))),-11.1,63.7
GCGTGGGACGC ((((...)))),-16.9,52.4
GTGAACCCGAAAGGGCAC (((..(((....)))))),-15.8,38.9
GTGTATGGAAACACACAC ((((.((....)).)))),-26.1,38.1
GTCCGCGAAAGCGTAGAC ((((((....)))..))),-16.7,43
GTGACTGGAAACGGTCAC (((((.(....).))))),-49.6,53.2
GCGTGTCGAAAGACTCGC (((.(((....))).))),-45.2,63.9
GATCACGCCGTGATC ((((((...)))))),-29.8,63.2
GTCAGAGAAATCTGAC ((((((....)))))),-37.3,51.2
GAACTGGGAAACCAGTCC (.(((((....))))).),-14.1,37.3
GTTACCGGAAACGGTGAC ((.((((....)))).)),-30.4,51.2
GAGTACGAAAGTACTC ((((((....)))))),-35.7,64.8
GTCACGCGAAAGCGGAC (((.(((....)))))),-15.1,57
GGAATAGGAAACTATTCC (((((((....))))))),-41.4,52.7
GCGGAATCCCGC ((((....)))),-22.1,53.9
GATCTTAGTTAAGATC ((((((....)))))),-34.9,44.1
GCCATCGGAAACGATAGC ((.((((....)))).)),-21.6,45
GAATTCGGAAACGAACTC ((.((((....)))).)),-17.4,33.7
CGCATCGGAAACGACGCG (((.(((....))).))),-41.2,51.6
GTTGACGAAAGTCTCAAC ((((((....)))..))),-9.94,28
